According to ChEMBL document CHEMBL1149338, “Synthesis and in vitro evaluation of salvinorin A analogues: effect of configuration at C(2) and substitution at C(18)” (Bioorg Med Chem Lett, 2006):

Tests used:
[1] = target: T1, Kappa-type opioid receptor (Homo sapiens, UniProt P41145); test: Enhancement of [35S]GTP-gamma-S binding to human KOR expressed in CHO cells; type: functional, cell-based
[2] = target: T1, Kappa-type opioid receptor; test: Inhibition of [3H]diprenorphine binding to human KOR expressed in CHO cells; type: cell-based
Method in brief: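 Affinity: membranes from CHO cells stably transfected with human κ-opioid receptor; competitive inhibition of [3H]diprenorphine binding; Ki values; mean of at least three independent experiments, each in duplicate.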

[3] = target: T1, Kappa-type opioid receptor; test: Enhancement of [35S]GTP-gamma-S binding to human KOR expressed in CHO cells relative to U50,488H; type: functional, cell-based
[4] = target: T1, Kappa-type opioid receptor; test: Enhancement of [35S]GTP-gamma-S binding to human KOR expressed in CHO cells relative to U50,488H at 10 uM; type: functional, cell-based

T1 sequence (P41145 whole entry): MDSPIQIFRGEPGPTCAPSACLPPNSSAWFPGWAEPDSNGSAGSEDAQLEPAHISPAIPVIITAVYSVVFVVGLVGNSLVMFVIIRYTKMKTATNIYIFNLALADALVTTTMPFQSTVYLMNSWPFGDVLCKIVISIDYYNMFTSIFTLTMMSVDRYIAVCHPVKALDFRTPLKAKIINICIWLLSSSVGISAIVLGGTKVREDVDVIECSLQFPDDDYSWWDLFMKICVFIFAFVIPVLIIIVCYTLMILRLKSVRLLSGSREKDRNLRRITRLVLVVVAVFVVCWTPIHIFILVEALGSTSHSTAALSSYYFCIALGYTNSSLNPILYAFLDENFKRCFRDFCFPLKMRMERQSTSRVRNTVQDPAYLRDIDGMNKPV

Structure (SMILES)	EC50 [1]	Ki [2]	Efficacy [3]	Efficacy [4]
CCC(=O)N(CC)[C@H]1C[C@@H](C(=O)OC)[C@]2(C)CC[C@H]3C(=O)O[C@H](c4ccoc4)C[C@]3(C)[C@H]2C1=O	37.2 nM	38.1 nM	100%	–
CCN(C(C)=O)[C@@H]1C[C@@H](C(=O)OC)[C@]2(C)CC[C@H]3C(=O)O[C@H](c4ccoc4)C[C@]3(C)[C@H]2C1=O	641 nM	240 nM	95%	–
COC(=O)[C@@H]1C[C@@H](N(C)C(C)=O)C(=O)[C@H]2[C@@]1(C)CC[C@H]1C(=O)O[C@H](c3ccoc3)C[C@]21C	–	–	106%	–
CCC(=O)N(C)[C@@H]1C[C@@H](C(=O)OC)[C@]2(C)CC[C@H]3C(=O)O[C@H](c4ccoc4)C[C@]3(C)[C@H]2C1=O	12.6 nM	6.9 nM	–	–
CCC(=O)O[C@@H]1C[C@@H](C(=O)OC)[C@]2(C)CC[C@H]3C(=O)O[C@H](c4ccoc4)C[C@]3(C)[C@H]2C1=O	–	641 nM	–	–
CC(=O)O[C@H]1C[C@@H](C(=O)N(C)C)[C@]2(C)CC[C@H]3C(=O)O[C@H](c4ccoc4)C[C@]3(C)[C@H]2C1=O	–	> 10000 nM	–	–
CCNC[C@@H]1C[C@H](OC(C)=O)C(=O)[C@@H]2C3(C)C[C@@H](c4ccoc4)OC[C@H]3C(=O)C[C@@]12C (stereo partly drawn)	–	> 10000 nM	–	–
CNC(=O)[C@@H]1C[C@H](OC(C)=O)C(=O)[C@H]2[C@@]1(C)CC[C@H]1C(=O)O[C@H](c3ccoc3)C[C@]21C	–	1390 nM	–	71%
CCNC[C@@H]1C[C@H](OC(C)=O)C(=O)[C@@H]2C3(C)C[C@@H](c4ccoc4)OC[C@@H]3C(=O)C[C@@]12C (stereo partly drawn)	–	> 10000 nM	–	–
CCNC(=O)[C@@H]1C[C@H](OC(C)=O)C(=O)[C@H]2[C@@]1(C)CC[C@H]1C(=O)O[C@H](c3ccoc3)C[C@]21C	–	> 10000 nM	–	–
CCN(C(C)=O)[C@H]1C[C@@H](C(=O)OC)[C@]2(C)CC[C@H]3C(=O)O[C@H](c4ccoc4)C[C@]3(C)[C@H]2C1=O	25.2 nM	27.6 nM	104%	–
CCNC(=O)[C@@H]1C[C@H](OC(C)=O)C(=O)[C@@H]2[C@@]3(C)C[C@@H](c4ccoc4)OC(=O)[C@H]3CC[C@]21C	–	> 10000 nM	–	–
COC[C@@H]1C[C@H](OC(C)=O)C(=O)[C@@H]2C3(C)C[C@@H](c4ccoc4)OC[C@H]3C(=O)C[C@@]12C (stereo partly drawn)	–	769 nM	–	70%
COC(=O)[C@@H]1C[C@H](NC(C)C)C(=O)[C@H]2[C@@]1(C)CC[C@H]1C(=O)O[C@H](c3ccoc3)C[C@]21C	18.9 nM	17.6 nM	–	–
COC(=O)[C@@H]1C[C@@H](N)C(=O)[C@H]2[C@@]1(C)CC[C@H]1C(=O)O[C@H](c3ccoc3)C[C@]21C	1370 nM	223 nM	84%	–
CNC(=O)[C@@H]1C[C@H](OC(C)=O)C(=O)[C@@H]2[C@@]3(C)C[C@@H](c4ccoc4)OC(=O)[C@H]3CC[C@]21C	–	> 1000 nM	–	–
COC(=O)[C@@H]1C[C@@H](NC(C)C)C(=O)[C@H]2[C@@]1(C)CC[C@H]1C(=O)O[C@H](c3ccoc3)C[C@]21C	7.2 nM	2.3 nM	–	–
CCCC(=O)O[C@@H]1C[C@@H](C(=O)OC)[C@]2(C)CC[C@H]3C(=O)O[C@H](c4ccoc4)C[C@]3(C)[C@H]2C1=O	–	665 nM	–	–
CC(=O)O[C@H]1C[C@@H](CN(C)C)[C@]2(C)CC(=O)[C@@H]3CO[C@H](c4ccoc4)CC3(C)[C@H]2C1=O (stereo partly drawn)	–	> 10000 nM	–	–

Structure (SMILES)	EC50 [1]	Ki [2]	Efficacy [3]	Efficacy [4]
CCC(=O)N[C@H]1C[C@@H](C(=O)OC)[C@]2(C)CC[C@H]3C(=O)O[C@H](c4ccoc4)C[C@]3(C)[C@H]2C1=O	444 nM	374 nM	109%	–
CCC(=O)N(C)[C@H]1C[C@@H](C(=O)OC)[C@]2(C)CC[C@H]3C(=O)O[C@H](c4ccoc4)C[C@]3(C)[C@H]2C1=O	0.75 nM	1.6 nM	–	–
CC(=O)O[C@H]1C[C@@H](C(=O)N(C)C)[C@]2(C)CC[C@@H]3C(=O)O[C@H](c4ccoc4)C[C@]3(C)[C@H]2C1=O	–	> 10000 nM	–	–
CCO[C@@H]1C[C@@H](C(=O)OC)[C@]2(C)CC[C@H]3C(=O)O[C@H](c4ccoc4)C[C@]3(C)[C@H]2C1=O	–	> 10000 nM	–	–
COC(=O)[C@@H]1C[C@H](NC(C)=O)C(=O)[C@H]2[C@@]1(C)CC[C@H]1C(=O)O[C@H](c3ccoc3)C[C@]21C	188 nM	149 nM	–	–
CC(=O)O[C@H]1C[C@@H](CO)[C@]2(C)CC(=O)[C@H]3CO[C@H](c4ccoc4)CC3(C)[C@H]2C1=O (stereo partly drawn)	–	1000 nM	–	68%
COC(=O)[C@@H]1C[C@@H](OC)C(=O)[C@H]2[C@@]1(C)CC[C@H]1C(=O)O[C@H](c3ccoc3)C[C@]21C	–	> 10000 nM	–	–
CNC[C@@H]1C[C@H](OC(C)=O)C(=O)[C@@H]2C3(C)C[C@@H](c4ccoc4)OC[C@@H]3C(=O)C[C@@]12C (stereo partly drawn)	–	> 10000 nM	–	–
CCC(=O)N[C@@H]1C[C@@H](C(=O)OC)[C@]2(C)CC[C@H]3C(=O)O[C@H](c4ccoc4)C[C@]3(C)[C@H]2C1=O	718 nM	117 nM	102%	–
CC(=O)O[C@H]1C[C@@H](CN(C)C)[C@]2(C)CC(=O)[C@H]3CO[C@H](c4ccoc4)CC3(C)[C@H]2C1=O (stereo partly drawn)	–	> 10000 nM	–	–
CN[C@H]1C[C@@H](C(=O)OC)[C@]2(C)CC[C@H]3C(=O)O[C@H](c4ccoc4)C[C@]3(C)[C@H]2C1=O	825 nM	328 nM	82%	–
COC(=O)[C@@H]1C[C@H](N(C)C(C)=O)C(=O)[C@H]2[C@@]1(C)CC[C@H]1C(=O)O[C@H](c3ccoc3)C[C@]21C	2.4 nM	3.2 nM	103%	–
COC(=O)[C@@H]1C[C@H](N(C)C)C(=O)[C@H]2[C@@]1(C)CC[C@H]1C(=O)O[C@H](c3ccoc3)C[C@]21C	240 nM	168 nM	110%	–
COC(=O)[C@@H]1C[C@@H](NC(C)=O)C(=O)[C@H]2[C@@]1(C)CC[C@H]1C(=O)O[C@H](c3ccoc3)C[C@]21C	339 nM	332 nM	–	–
CNC[C@@H]1C[C@H](OC(C)=O)C(=O)[C@@H]2C3(C)C[C@@H](c4ccoc4)OC[C@H]3C(=O)C[C@@]12C (stereo partly drawn)	–	> 10000 nM	–	–
CCC(=O)N(CC)[C@@H]1C[C@@H](C(=O)OC)[C@]2(C)CC[C@H]3C(=O)O[C@H](c4ccoc4)C[C@]3(C)[C@H]2C1=O	857 nM	376 nM	96%	–
CC(=O)O[C@H]1C[C@@H](CO)[C@]2(C)CC(=O)[C@@H]3CO[C@H](c4ccoc4)CC3(C)[C@H]2C1=O (stereo partly drawn)	–	> 10000 nM	–	–
COC(=O)[C@@H]1C[C@H](OC(C)=O)C(=O)[C@@H]2[C@@]3(C)C[C@@H](c4ccoc4)OC(=O)[C@H]3CC[C@]21C	–	–	88%	–
CCN[C@H]1C[C@@H](C(=O)OC)[C@]2(C)CC[C@H]3C(=O)O[C@H](c4ccoc4)C[C@]3(C)[C@H]2C1=O	72.8 nM	65.2 nM	–	–
